ChEMBL document CHEMBL1131219, “Inhibition of human alcohol dehydrogenases by formamides” (J Med Chem, 1998)

How the values were obtained:
Alcohol dehydrogenase 1C = Alcohol dehydrogenase 1C (Homo sapiens, UniProt P00326); assay: Inhibition of human alcohol dehydrogenase gamma2 activity
Procedure, shortened: (§1)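 Purified human isozyme in 46 mM sodium phosphate with 0.25 mM EDTA, pH 7.0, 25 °C. The varied substrate (ethanol, acetaldehyde or cyclohexanone) was chosen per enzyme, with coenzyme fixed at 0.2 mM NADH or 2.0 mM NAD+. Inhibitor varied over at least a 3-fold range, 20–25 conditions in duplicate.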

Alcohol dehydrogenase 1A = Alcohol dehydrogenase 1A (Homo sapiens, UniProt P07327); assay: Inhibition of human alcohol dehydrogenase alpha activity
Procedure, shortened: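 Purified human α isozyme. Buffer was 46 mM sodium phosphate with 0.25 mM EDTA, pH 7.0, 25 °C; runs were also done in 33 mM phosphate/EDTA, pH 8.0. NADH 0.2 mM or NAD+ 2.0 mM held fixed. NADH change followed at 340 nm.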

[1] = molecular target: All-trans-retinol dehydrogenase [NAD(+)] ADH4 (Homo sapiens, UniProt P08319); assay: Inhibition of human alcohol dehydrogenase pi activity; procedure, shortened: as §1
[2] = molecular target: All-trans-retinol dehydrogenase [NAD(+)] ADH1B (Homo sapiens, UniProt P00325); assay: Inhibition of human alcohol dehydrogenase beta 1 activity; procedure, shortened: as §1
[3] = molecular target: T1, All-trans-retinol dehydrogenase [NAD(+)] ADH7 (Homo sapiens, UniProt P40394); assay: Inhibition of human alcohol dehydrogenase sigma activity; procedure, shortened: as §1
Alcohol dehydrogenase = Alcohol dehydrogenase (Equus caballus, UniProt P00327+P00328); assay: Inhibition of horse liver alcohol dehydrogenase activity
[4] = molecular target: T1, All-trans-retinol dehydrogenase [NAD(+)] ADH7; assay: Inhibitory activity against human alcohol dehydrogenase sigma.; procedure, shortened: as §1

Sequence of All-trans-retinol dehydrogenase [NAD(+)] ADH1B (P00325 whole entry): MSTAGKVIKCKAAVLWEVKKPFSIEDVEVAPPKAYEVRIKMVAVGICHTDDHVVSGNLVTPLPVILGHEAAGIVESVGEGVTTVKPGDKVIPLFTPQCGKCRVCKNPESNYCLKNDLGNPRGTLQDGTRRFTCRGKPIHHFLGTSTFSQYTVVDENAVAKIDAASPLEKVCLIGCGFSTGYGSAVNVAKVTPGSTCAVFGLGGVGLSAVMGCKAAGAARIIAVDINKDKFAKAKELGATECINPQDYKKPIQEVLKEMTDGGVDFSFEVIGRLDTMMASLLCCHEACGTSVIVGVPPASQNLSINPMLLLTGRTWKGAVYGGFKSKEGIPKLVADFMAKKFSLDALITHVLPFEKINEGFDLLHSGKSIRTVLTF
Sequence of Alcohol dehydrogenase 1A (P07327 whole entry): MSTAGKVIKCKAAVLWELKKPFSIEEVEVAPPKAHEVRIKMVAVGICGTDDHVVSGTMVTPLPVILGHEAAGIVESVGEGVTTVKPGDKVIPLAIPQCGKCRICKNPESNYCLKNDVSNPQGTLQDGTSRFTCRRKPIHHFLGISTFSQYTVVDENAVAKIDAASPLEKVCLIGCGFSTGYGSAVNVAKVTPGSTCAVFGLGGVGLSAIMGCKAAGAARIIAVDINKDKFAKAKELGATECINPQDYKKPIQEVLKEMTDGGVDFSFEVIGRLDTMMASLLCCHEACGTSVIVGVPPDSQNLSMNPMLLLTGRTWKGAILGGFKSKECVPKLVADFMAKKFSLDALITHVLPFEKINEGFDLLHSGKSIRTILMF
Sequence of Alcohol dehydrogenase 1C (P00326 whole entry): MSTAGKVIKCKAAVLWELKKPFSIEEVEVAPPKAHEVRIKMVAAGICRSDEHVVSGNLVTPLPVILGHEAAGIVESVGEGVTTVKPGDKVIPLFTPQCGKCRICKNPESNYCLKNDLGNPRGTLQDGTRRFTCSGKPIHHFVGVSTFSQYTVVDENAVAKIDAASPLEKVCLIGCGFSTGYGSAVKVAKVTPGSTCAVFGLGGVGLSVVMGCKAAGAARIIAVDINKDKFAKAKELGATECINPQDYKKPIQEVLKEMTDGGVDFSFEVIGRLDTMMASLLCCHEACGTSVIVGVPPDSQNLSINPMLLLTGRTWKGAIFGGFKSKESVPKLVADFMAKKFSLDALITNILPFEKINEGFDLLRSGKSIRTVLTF
Sequence of All-trans-retinol dehydrogenase [NAD(+)] ADH4 (P08319 whole entry): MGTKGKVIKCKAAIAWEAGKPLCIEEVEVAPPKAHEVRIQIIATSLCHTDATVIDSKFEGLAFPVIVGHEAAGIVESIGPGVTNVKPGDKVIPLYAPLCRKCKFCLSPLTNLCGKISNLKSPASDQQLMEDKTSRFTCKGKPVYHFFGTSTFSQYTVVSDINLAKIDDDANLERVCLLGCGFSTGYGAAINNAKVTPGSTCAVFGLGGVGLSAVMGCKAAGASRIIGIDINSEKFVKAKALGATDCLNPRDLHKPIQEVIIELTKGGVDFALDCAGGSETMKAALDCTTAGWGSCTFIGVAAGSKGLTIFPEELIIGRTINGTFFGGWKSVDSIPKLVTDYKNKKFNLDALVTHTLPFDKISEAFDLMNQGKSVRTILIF
T1 sequence (P40394 whole entry): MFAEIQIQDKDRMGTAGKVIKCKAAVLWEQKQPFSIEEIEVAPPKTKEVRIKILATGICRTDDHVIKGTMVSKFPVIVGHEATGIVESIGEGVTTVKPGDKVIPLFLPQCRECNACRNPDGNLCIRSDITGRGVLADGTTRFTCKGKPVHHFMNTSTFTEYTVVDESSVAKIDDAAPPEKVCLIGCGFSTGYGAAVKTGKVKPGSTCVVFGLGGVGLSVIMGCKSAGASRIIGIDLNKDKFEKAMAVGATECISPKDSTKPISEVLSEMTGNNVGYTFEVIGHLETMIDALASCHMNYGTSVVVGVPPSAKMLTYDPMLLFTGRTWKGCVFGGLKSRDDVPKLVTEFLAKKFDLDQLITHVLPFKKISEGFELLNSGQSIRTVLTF

| SMILES | Ki (Alcohol dehydrogenase 1C) | Ki (Alcohol dehydrogenase 1A) | Ki [1] | Ki [2] | Ki [3] | Ki (Alcohol dehydrogenase) | Ki [4] |
| --- | --- | --- | --- | --- | --- | --- | --- |
| O=CNC1CC1 | 700 µM | 33 µM | 5200 µM | 6.4 µM | 300 µM | 100 µM | – |
| O=CN(C1CCCC1)C1CCCC1 | 1000 µM | 7.4 µM | – | 1600 µM | – | 2600 µM | – |
| O=CN(C1CCC1)C1CCC1 | 19 µM | 1.8 µM | 280 µM | 4900 µM | 1800 µM | 7200 µM | – |
| O=CN(C1CCCC1)C1CC1 | 4.6 µM | 0.88 µM | 96 µM | 4600 µM | 930 µM | 110 µM | – |
| O=CN(C1CCCCC1)C1CC1 | 120 µM | 5.9 µM | – | 250 µM | 640 µM | 440 µM | – |
| CC(C)CNC=O | 54 µM | 5.5 µM | 340 µM | 26 µM | 180 µM | 13 µM | – |
| O=CNC1CCC1 | 45 µM | 3.8 µM | 450 µM | 2.9 µM | – | 1.7 µM | 54 µM |
| CN(C=O)C1CCCCC1 | 40 µM | 5.5 µM | 120 µM | 920 µM | 4900 µM | 600 µM | – |
| CCCN(C=O)C1CCCC1 | 21 µM | 4.5 µM | 191 µM | 2800 µM | 1700 µM | 1900 µM | – |
| CC(C)NC=O | 15 µM | 22 µM | 1900 µM | 19 µM | 210 µM | 2.6 µM | – |
| CCN(C=O)C1CCCCC1 | 33 µM | 4.5 µM | – | 1500 µM | – | 1400 µM | – |

Results, then the molecule that gave them:

| Ki (Alcohol dehydrogenase 1C) | Ki (Alcohol dehydrogenase 1A) | Ki [1] | Ki [2] | Ki [3] | Ki (Alcohol dehydrogenase) | Ki [4] | SMILES |
| --- | --- | --- | --- | --- | --- | --- | --- |
| 100 µM | 7.2 µM | 110 µM | 11 µM | 30 µM | 16 µM | – | CCCCNC=O |
| 160 µM | 14 µM | – | 4000 µM | – | 5200 µM | – | CCCN(C=O)C1CCCCC1 |
| 5.8 µM | 3.6 µM | 7.1 µM | 1 µM | 47 µM | 12 µM | – | O=CNCC1CCCCC1 |
| 47 µM | 0.36 µM | 360 µM | 10000 µM | 1100 µM | 8600 µM | – | O=CN(C1CCCC1)C1CCC1 [CYCLOBUTYL(CYCLOPENTYL)FORMAMIDE] |
| 0.41 µM | 7 µM | 40 µM | 1.7 µM | 100 µM | 5.4 µM | – | CCCCCCC(C)NC=O (centres undefined) |
| 120 µM | 5.6 µM | 300 µM | 5.5 µM | 21 µM | 10 µM | – | CCCNC=O |
| 2.1 µM | 1.9 µM | 31 µM | 1900 µM | 960 µM | 1100 µM | – | CCCCCCCN(C=O)C1CC1 |
| 83 µM | 24 µM | 150 µM | 46 µM | 1300 µM | 470 µM | – | CC(C)N(C=O)C1CCCCC1 |
| 12 µM | 3.6 µM | 11 µM | 0.33 µM | 0.74 µM | 3 µM | – | CCCCCCCNC=O [HEPTYLFORMAMIDE] |
| 13 µM | 3.9 µM | 150 µM | 7.3 µM | 28 µM | 7.6 µM | – | O=CNC1CCCC1 |
| 5.2 µM | 2.3 µM | 84 µM | 3.4 µM | 380 µM | – | – | O=CNC1CCCCC1 [CYCLOHEXYLFORMAMIDE] |
